Data set [1] concerns SH-SY5Y cells. The data set can be described thus: specificity of uptake by flow cytometry. The class given is cell-based, human. The following applies: 0.1 μM, 6 h at 37°C, three replicate experiments. In general terms: Flow cytometry measures light scatter and fluorescence of single cells or particles in a stream.
The subject of data set [2] is CHO-K1 cells. In words: specificity of uptake by flow cytometry, negative control cells. The following applies: all concentrations (0.1, 0.2, 0.35, 0.5 μM), 6 h at 37°C. The class given is cell-based, Chinese hamster.
The subject of data set [3] is SH-SY5Y cells. The data set can be described thus: time course of agent uptake by confocal microscopy. The class given is cell-based, human. The following applies: 0.1 μM, 37°C.
The subject of data set [4] is CHO-K1 cells. In words: comparative uptake study by confocal microscopy, negative control cells. The class given is cell-based, Chinese hamster.
The subject of data set [5] is SH-SY5Y cells. In words: live cell co-localization with RFP-labeled Rab5 in early endosomes. The following applies: 0.1 μM, 1 h at 37°C, intensities along the x-axis, Amira 5 software. The class given is cell-based, human.
The subject of data set [6] is SH-SY5Y cells. The data set can be described thus: Vybrant MTT Cell Proliferation Assay. The class given is cell-based, human. The following applies: SH-SY5Y cells, 0.1, 0.5 and 1 μM, 12 h at 37°C, absorbance at 540 nm. In short, it runs like this: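 SH-SY5Y cells, maintained in 1:1 DMEM:F12 with 10% FBS at 37°C under 5% CO2, seeded at 2 × 10^4 cells/well and grown overnight in phenol red-free DMEM:F12. Exposed to test compound (0.1, 0.5, 1 μM) for 12 h at 37°C, then to MTT 1 mg/mL for 4 h. Formazan dissolved in Me2SO; absorbance read at 540 nm against untreated control cells.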

Data set [7] concerns SH-SY5Y cells. In words: comparative uptake study by confocal microscopy. The class given is cell-based, human. The settings on record: 0.1 μM, 4 h at 37°C, 3 fields per slide.

Turning to `Cc1cn(CC(=O)N(CCNC(=O)CN(CCNC(=O)CN(CCNC(=O)CN(CCNC(=O)CN(CCNC(=O)CN(CCNC(=O)CN(CCNC(=O)CN(CCNC(=O)CN(CCNC(=O)COCCOCCNC(=O)[C@H](CO)NC(=O)[C@H](Cc2ccccc2)N(C)C(=O)CNC(=O)[C@@H](C)NC(=O)[C@@H](N)Cc2ccc(O)cc2)C(=O)Cn2ccc(N)nc2=O)C(=O)Cn2cnc3c(N)ncnc32)C(=O)Cn2cc(C)c(=O)[nH]c2=O)C(=O)Cn2cnc3c(=O)[nH]c(N)nc32)C(=O)Cn2cnc3c(=O)[nH]c(N)nc32)C(=O)Cn2cc(C)c(=O)[nH]c2=O)C(=O)Cn2cnc3c(=O)[nH]c(N)nc32)C(=O)Cn2ccc(N)nc2=O)CC(=O)NCCN(CC(=O)NCCN(CC(=O)NCCN(CC(=O)NCCOCCOCC(=O)N[C@@H](CSC2CC(=O)N(CCCCCNC(=O)c3ccc(-c4c5ccc(=N)c(S(=O)(=O)O)c-5oc5c(S(=O)(=O)O)c(N)ccc45)c(C(=O)O)c3)C2=O)C(=O)O)C(=O)Cn2ccc(N)nc2=O)C(=O)Cn2cnc3c(N)ncnc32)C(=O)Cn2ccc(N)nc2=O)c(=O)[nH]c1=O` (stereo partly drawn) [WT4879, Tyr-D-Ala-Gly-N-MePhe-Ser-AEEA-CAT GGT GCT CAC-AEEA-Cys-AlexaFluor488], the “uptake of WT4879 relative to WT4786 (ratio of specific over non-specific uptake)” value in the data set with SH-SY5Y cells [1] is listed as ~ 5 fold. Also, the “specificity ratio (WT4879 vs WT4786 uptake)” value in the data set on CHO-K1 cells [2] turned out to be 1 ± 0.3. The “time course of uptake intensity” value with SH-SY5Y cells [3] (0-12 h, ImageJ, three regions of interest) is on record as “increased with time up to 4 h, leveling off thereafter”. Besides, the “uptake at 0.25 and 0.5 h” value with SH-SY5Y cells [3] (data not shown) is given as “No significant uptake”. In the data set on SH-SY5Y cells [3] (uniformly distributed in the cytoplasm), the “uptake after 1 h” value is “taken up strongly”. In the data set on CHO-K1 cells [4] (0.1 μM, 4 h at 37°C, confocal microscopy, 3 fields per slide), the “uptake in CHO-K1 cells relative to SH-SY5Y cells” value is ~ 21%. In the data set on CHO-K1 cells [4] (conclusion, in words), the “non-specific uptake in control cell-line CHO-K1” value was “minimal non-specific uptake”. Further, in the data set with SH-SY5Y cells [5], the “overlap of AlexaFluor 488 intensity with RFP-labeled Rab5 intensity” value is reported as over 95%. In addition, the “cellular toxicity (MTT cell viability)” value in the data set on SH-SY5Y cells [6] was “No cellular toxicity was observed”.

Take “Ala-D-Ala-Gly-N-MePhe-Ser-AEEA-CAT GGT GCT CAC-AEEA-Cys-AlexaFluor488 [WT4786]”: the “uptake in SH-SY5Y cells relative to the specific WT4879” value in the data set with SH-SY5Y cells [7] is ~ 20%.

Source of the values: PMC3288683 (Bioconjugate Chemistry, 2012).
